Screening data (PubChem)
ABHD5 PLIN5 PPI: ABHD5-PLIN5 protein interaction inhibition. Split G. princeps luciferase complementation, luminescence, 4 h. inhibition, % at 4 µM. 0.78% of 360,000 active;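 active = inhibition above the mean inhibition across every tested compound plus 3 SD, cut at about 22% in these data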;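 also: 0% = DMSO only wells and the 100% control is not disclosed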
Target sequence (Q00G26 whole entry, looked up): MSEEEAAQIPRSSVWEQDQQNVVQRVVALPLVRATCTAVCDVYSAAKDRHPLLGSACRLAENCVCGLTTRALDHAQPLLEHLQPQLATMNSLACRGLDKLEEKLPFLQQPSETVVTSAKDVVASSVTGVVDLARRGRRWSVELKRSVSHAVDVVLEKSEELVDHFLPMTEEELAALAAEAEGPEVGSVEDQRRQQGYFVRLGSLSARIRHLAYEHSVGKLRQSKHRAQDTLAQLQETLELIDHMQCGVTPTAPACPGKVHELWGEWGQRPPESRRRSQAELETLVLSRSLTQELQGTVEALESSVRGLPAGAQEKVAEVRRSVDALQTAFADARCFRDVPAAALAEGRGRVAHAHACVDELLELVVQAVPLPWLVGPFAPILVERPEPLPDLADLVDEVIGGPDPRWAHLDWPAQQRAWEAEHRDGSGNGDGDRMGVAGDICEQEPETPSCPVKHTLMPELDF
Target sequence (Q8WTS1 whole entry, looked up): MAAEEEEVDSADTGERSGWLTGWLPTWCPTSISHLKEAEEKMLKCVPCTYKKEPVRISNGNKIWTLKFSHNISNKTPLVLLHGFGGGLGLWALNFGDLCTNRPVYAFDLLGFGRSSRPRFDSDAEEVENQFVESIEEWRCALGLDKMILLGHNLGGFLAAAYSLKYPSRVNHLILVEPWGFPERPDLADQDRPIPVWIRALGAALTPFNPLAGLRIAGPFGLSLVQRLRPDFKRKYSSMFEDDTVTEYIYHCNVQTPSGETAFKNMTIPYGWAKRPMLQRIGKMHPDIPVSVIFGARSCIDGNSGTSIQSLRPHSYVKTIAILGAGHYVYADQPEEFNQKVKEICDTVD
rCAG binder: r(CAG) repeat RNA binding | inhibition, % at 3 µM | TO-PRO-1 dye displacement fluorescence | 1.3% of 370,000 active;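 active = inhibition above the plate cutoff, the mean of all test compounds on that plate plus 3 SD, cut at about 35% in these data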;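 also: 0% = DMSO alone and 100% = 100 µM mitoxantrone as full dye displacement; higher means more dye released from RNA so lower well fluorescence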
core dimer inh: HCV core protein dimerization inhibition; TR-FRET GST/Flag-core106 dimerization, 1536-well; inhibition, % at 5 µM; 0.33% of 300,000 active; AID 1899;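 active = inhibition above the mean of all tested compounds plus 3 SD, set per screening campaign, cut at about 45% in these data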
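Test system: GST/Flag-tagged HCV core106 proteins; Medium: KF-containing HEPES buffer, pH 7.45, DTT, CHAPS, BSA; Times: compound-protein-antibody incubation 4 h at 22.5 °C; Detection: TR-FRET 671 and 617 nm emission; Benchmarks: wells lacking GST-core106 and wells with excess unlabelled core106.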
NadD block: NadD (S. aureus) enzyme inhibition; purified NadD enzyme, colorimetric absorbance read-out; inhibition, % at 20 µM; 0.78% of 360,000 active; in the data active = inhibition above about 26%
ABHD5-PLIN5 conf: ABHD5-PLIN5 interaction inhibition, confirmed; shares compounds with ABHD5 PLIN5 PPI; AID 651612; 67% of 2,200 active; inhibition, % at 4 µM; biochemical ABHD5-PLIN5 interaction, luminescence; in the data active = inhibition above about 23%;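 also: 0% = DMSO vehicle wells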
HNF4 counter: HNF4 split-luciferase signal hit, counter-screen; 77% of 2,200 active; HNF4 dimerization, luminescence, biochemical; inhibition, % at 4 µM; AID 651674; shares compounds with ABHD5 PLIN5 PPI;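 active = mean inhibition across replicate wells exceeding the computed hit threshold, cut at about 13% in these data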;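 also: light from luciferase halves that rejoin when HNF4 fusion proteins dimerize; 0% = DMSO only wells and the 100% control is not given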
NadD conf: confirmation of Staphylococcus aureus NadD inhibitors. shares compounds with NadD block. purified S. aureus NadD, colorimetric enzyme assay. inhibition, % at 20 µM. 13% of 2,000 active. AID 624309; in the data active = inhibition mostly above about 42%, no sharp cut-off; inactive = mostly below about 42%
rCAG bind conf: r(CAG) RNA repeat binding, confirmation | inhibition, % at 3 µM | shares compounds with rCAG binder | 70% of 4,300 active | TO-PRO-1 dye displacement fluorescence;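 active = inhibition above a per-plate cutoff, the mean inhibition of sample wells plus 3 SD, cut at about 35% in these data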;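 also: loss of TO-PRO-1 fluorescence as compound displaces dye from 1x1 AA loop RNA; 0% = DMSO only wells and 100% = 100 µM mitoxantrone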
DNA CAG counter: DNA CAG dye complex inhibition counter-screen. d(CAG) DNA oligo TO-PRO-1 dye displacement, fluorescence. shares compounds with rCAG binder. inhibition, % at 3 µM. 94% of 4,300 active;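 active = inhibition above its plate's cutoff, the mean test-well inhibition plus 3 SD, cut at about 4.8% in these data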;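 also: 0% = DNA dye mix with DMSO and 100% = 100 µM mitoxantrone; hits displace the dye from DNA and so lower well fluorescence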
The depositor's hits bear a star. Shown are actives, neighbours in structure and some others; about 2.6% of the full set was active somewhere.

Screening COc1cc2c(cc1O)C[C@H]1NCCc3cc4c(c-2c31)OCO4 returned ABHD5 PLIN5 PPI -1.9, rCAG binder 21.3, core dimer inh 25.5, NadD block 33.6* and NadD conf 34.1.
COc1ccc(CN2CCNCC2)cc1 was read as ABHD5 PLIN5 PPI 10.6, rCAG binder -2.5 and NadD block -1.5.
`COc1ccccc1N1C(=O)NC(=O)/C(=C\c2cnn(-c3ccccc3)c2)C1=O` gave ABHD5 PLIN5 PPI 13.9, rCAG binder 7.1, core dimer inh 36.1 and NadD block 17.0.
`O=C(C1CCCN(c2nnc(-n3cccc3)s2)C1)N1CCC2(CC1)OCCO2` (configuration not stated) gave ABHD5 PLIN5 PPI -2.3, rCAG binder -1.8, core dimer inh -1.3 and NadD block 3.8.
Screening O=C(N/N=C/c1c(O)n(CCc2ccc(F)cc2)c(=O)[nH]c1=O)c1ccccc1 returned ABHD5 PLIN5 PPI -2.9, rCAG binder 6.0, core dimer inh 5.2 and NadD block 7.2.
CC(C)CCn1c(=O)c(C(=O)Nc2ccccc2S(N)(=O)=O)c(O)c2ccccc21 was read as ABHD5 PLIN5 PPI -1.9, rCAG binder 13.2, core dimer inh 15.1, NadD block 49.3* and NadD conf 23.1.
Screening Cc1ccc(-n2c(O)c(C=Nc3ccc(S(N)(=O)=O)cc3)c(=O)[nH]c2=O)cc1 returned ABHD5 PLIN5 PPI 7.2, rCAG binder -1.6, core dimer inh -1.4 and NadD block 4.7.
Screening O=c1[nH]c(=S)[nH]c(O)c1N=Nc1ccc(S(=O)(=O)N2CCc3ccccc32)cc1 returned ABHD5 PLIN5 PPI -16.3, rCAG binder 63.7*, core dimer inh 32.2, NadD block 48.7*, NadD conf 69.8*, rCAG bind conf 49.0* and DNA CAG counter 19.2*.
For Cc1cccc(C)c1-n1nnnc1C(CCc1ccccc1)N1CCC(n2c(=O)[nH]c3ccccc32)CC1 (configuration not stated) the results were ABHD5 PLIN5 PPI 0.7, rCAG binder 4.4, NadD block 30.5* and NadD conf 1.3.
Screening COc1ccc(Cn2c(O)c(/C=N/NC(=O)c3ccccc3)c(=O)[nH]c2=O)cc1 returned ABHD5 PLIN5 PPI 8.8, rCAG binder 29.9, core dimer inh -8.4 and NadD block -0.4.
COc1ccc2nc(-c3ccc(CN4CCC(n5c(=O)[nH]c6ccccc65)CC4)cc3)c(-c3ccccc3)nc2c1 was read as ABHD5 PLIN5 PPI 8.9, rCAG binder 14.0, NadD block 36.7* and NadD conf 20.2.
`c1ccc2c(CN3CCN(C4CCCCC4)CC3)c[nH]c2c1` gave ABHD5 PLIN5 PPI 4.2, rCAG binder 2.2, core dimer inh -3.4, NadD block 38.3* and NadD conf -19.3.
Screening NNC(=O)c1nc[nH]c1C(=O)Nc1ccc(Cl)cc1C(=O)c1ccccc1 returned ABHD5 PLIN5 PPI 9.4, rCAG binder 7.6, NadD block 48.3* and NadD conf 23.8.
Screening CNS(=O)(=O)c1ccc(N=Cc2c(O)n(-c3ccc(C)cc3)c(=O)[nH]c2=O)cc1 returned ABHD5 PLIN5 PPI 27.6*, rCAG binder -0.5, core dimer inh 2.7, NadD block -5.1, ABHD5-PLIN5 conf 10.3 and HNF4 counter 37.2*.
CCCCNc1ccncc1S(=O)(=O)NC(=O)NC(C)C was read as ABHD5 PLIN5 PPI 9.1, rCAG binder -0.9, core dimer inh -6.9 and NadD block 4.3.
For Cc1cccnc1NC1=NCC(C)S1 (configuration not stated) the results were ABHD5 PLIN5 PPI 1.2, rCAG binder -1.2, core dimer inh -1.0 and NadD block 3.2.
`O=[N+]([O-])c1ccc(C2C3C(c4ccccc4)=NC4(CCCC4)N32)cc1` (configuration not stated) gave ABHD5 PLIN5 PPI -7.0, rCAG binder -3.2, core dimer inh -10.9 and NadD block -4.1.
Screening Cc1ccc(C(=O)NCCN2CCC3(CC2)C(=O)NCN3c2ccccc2)cc1 returned rCAG binder 3.3.
CC[C@H]1CN2CCC1C[C@H]2[C@H](O)c1ccnc2ccc(OC)cc12 (some centres not stated) was read as ABHD5 PLIN5 PPI 5.9, rCAG binder 5.8, core dimer inh 0.7, NadD block 48.4* and NadD conf -16.3.
For NCCc1cc(O)c(O)cc1O the results were ABHD5 PLIN5 PPI 3.3, rCAG binder 60.5*, NadD block 65.4*, rCAG bind conf 28.3 and DNA CAG counter 14.1*.
`O=c1nc(/C=C/c2ccc(Cl)cc2Cl)cc(C(F)(F)F)[nH]1` gave ABHD5 PLIN5 PPI 35.8*, rCAG binder 49.4*, NadD block 3.1, ABHD5-PLIN5 conf 70.2*, HNF4 counter 47.8*, rCAG bind conf 38.0* and DNA CAG counter 10.3*.
For Clc1cccc(NC2=NCCS2)c1 the results were ABHD5 PLIN5 PPI -1.9, rCAG binder 1.3 and NadD block -7.1.
O=C1NC(=O)N(c2ccc(F)cc2)C(=O)/C1=C/c1ccc(N2CCOCC2)cc1 was read as ABHD5 PLIN5 PPI 21.4, rCAG binder 1.9, core dimer inh 1.0 and NadD block -0.2.
`O=C(Cc1cc(=O)oc2cc(O)ccc12)NN=Cc1ccc(N(CCCl)CCCl)cc1` gave ABHD5 PLIN5 PPI -3.5, rCAG binder 29.6, NadD block 54.2* and NadD conf 49.4*.
CCN(CC)c1ccccc1 was read as ABHD5 PLIN5 PPI 3.0, rCAG binder 2.2 and NadD block 7.0.
C=CCn1c(O)c(C(CC)=Nc2ccc(N(CC)CC)cc2)c(=O)[nH]c1=O was read as ABHD5 PLIN5 PPI -4.3, rCAG binder 0.4, core dimer inh -2.1 and NadD block 0.9.
For CCOC(=O)C1CCN(/C=C2/C(=O)NC(=S)N(c3ccccc3F)C2=O)CC1 the results were ABHD5 PLIN5 PPI -2.2, rCAG binder 0.8, core dimer inh 5.9 and NadD block -3.5.
Cn1cccc1/C=C1\C(=O)NC(=O)N(Cc2ccccc2Cl)C1=O was read as ABHD5 PLIN5 PPI -3.5, rCAG binder 45.8*, NadD block 9.0, rCAG bind conf 10.1 and DNA CAG counter 4.1.
